In ChEMBL document CHEMBL1155099, “Natural products in parallel synthesis: triazole libraries of nonactic acid” (2008):
The source made the active and inactive calls.

Columns and labels:
Format in all cases: functional, organism-based
[1] = system: Escherichia coli; test: Antibacterial activity against Escherichia coli at 1 mM by almar blue dye reduction assay
In short: (§1)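 Single-point primary screen at 1 mM using Alamar Blue dye reduction as the growth read-out.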

[2] = system: Staphylococcus aureus; test: Antibacterial activity against Staphylococcus aureus at 1 mM by almar blue dye reduction assay; in short: as §1
[3] = system: Candida albicans; test: Antifungal activity against Candida albicans at 1 mM by almar blue dye reduction assay; in short: as §1
[4] = system: Saccharomyces cerevisiae; test: Antifungal activity against Saccharomyces cerevisiae at 1 mM by almar blue dye reduction assay; in short: as §1
[5] = system: Cryptococcus neoformans; test: Antifungal activity against Cryptococcus neoformans at 1 mM by almar blue dye reduction assay; in short: as §1
[6] = system: Bacillus anthracis; test: Antibacterial activity against Bacillus anthracis at 1mM by almar blue dye reduction assay
[7] = system: Pseudomonas aeruginosa; test: Antibacterial activity against Pseudomonas aeruginosa at 1 mM by almar blue dye reduction assay; in short: as §1
[8] = system: Bacillus subtilis; test: Antibacterial activity against Bacillus subtilis at 1 mM by almar blue dye reduction assay; in short: as §1
[9] = system: Bacillus cereus; test: Antibacterial activity against Bacillus cereus at 1 mM by almar blue dye reduction assay; in short: as §1

Measured: Activity

COc1ccc(OCC#Cc2cn([C@H](C)C[C@@H]3CC[C@H]([C@@H](C)C(=O)N4CCN(CC5CCCO5)CC4)O3)nn2)cc1 (some centres not stated)
inactive: all assays above

Cc1cccc(NC(=O)OCC#Cc2cn([C@H](C)CC3CCC([C@@H](C)C(=O)N4CCCC4)O3)nn2)c1 (single isomer, unassigned)
inactive: all assays above

C[C@H](C[C@@H]1CC[C@H]([C@@H](C)C(=O)N(C)Cc2ccccc2)O1)n1cc(C#CCN2CCN(c3ccccc3)CC2)nn1
inactive: all assays above

CCCNC(=O)NCC#Cc1cn([C@H](C)CC2CCC([C@@H](C)C(=O)N3CCN(CC4CCCO4)CC3)O2)nn1 (single isomer, unassigned)
inactive: all assays above

CCCNC(=O)NCC#Cc1cn([C@H](C)CC2CCC([C@@H](C)C(=O)NC(C)C)O2)nn1 (single isomer, unassigned)
inactive: all assays above

CCC(=O)OCC#Cc1cn([C@H](C)CC2CCC([C@@H](C)C(=O)N3CCN(CC4CCCO4)CC3)O2)nn1 (single isomer, unassigned)
inactive: all assays above

C[C@H](C[C@@H]1CC[C@H]([C@@H](C)C(=O)N(C)Cc2ccccc2)O1)n1cc(C#CCCCC#N)nn1
inactive: all assays above

CCN(CC)C(=O)[C@H](C)[C@H]1CC[C@@H](C[C@@H](C)n2cc(C#Cc3ccccn3)nn2)O1
inactive: all assays above

C[C@H](C[C@@H]1CC[C@H]([C@@H](C)C(=O)N(C)Cc2ccccc2)O1)n1cc(C#Cc2ccccc2)nn1
inactive: all assays above

COc1cccc(OCC#Cc2cn([C@H](C)C[C@@H]3CC[C@H]([C@@H](C)C(=O)N4CCN(CC5CCCO5)CC4)O3)nn2)c1OC (some centres not stated)
inactive: all assays above

C[C@H](C[C@@H]1CC[C@H]([C@@H](C)C(=O)N2CCCC2)O1)n1cc(C#CCC2CCCC2)nn1
inactive: all assays above

C[C@H](C[C@@H]1CC[C@H]([C@@H](C)C(=O)N2CCN(CC3CCCO3)CC2)O1)n1cc(C#CCOc2ccc(C(F)(F)F)cc2)nn1 (some centres not stated)
inactive: all assays above

C[C@H](C[C@@H]1CC[C@H]([C@@H](C)C(=O)N(C)Cc2ccccc2)O1)n1cc(C#Cc2ccc(C(F)(F)F)cc2)nn1
inactive: all assays above

COc1cccc(OCC#Cc2cn([C@H](C)C[C@@H]3CC[C@H]([C@@H](C)C(=O)N(C)Cc4ccccc4)O3)nn2)c1OC
inactive: all assays above

C[C@H](C[C@@H]1CC[C@H]([C@@H](C)C(=O)N2CCCC2)O1)n1cc(C#CCc2ccccc2)nn1
inactive: all assays above

CC(C)NC(=O)[C@H](C)[C@H]1CCC(C[C@@H](C)n2cc(C#Cc3ccccc3[N+](=O)[O-])nn2)O1 (single isomer, unassigned)
inactive: all assays above

C[C@H](C[C@@H]1CC[C@H]([C@@H](C)C(=O)N2CCN(CC3CCCO3)CC2)O1)n1cc(C#CCN2CCOCC2)nn1 (some centres not stated)
inactive: all assays above

CC(C)NC(=O)[C@H](C)[C@H]1CC[C@@H](C[C@@H](C)n2cc(C#CCN3CCOCC3)nn2)O1
inactive: all assays above

COCC#Cc1cn([C@H](C)C[C@@H]2CC[C@H]([C@@H](C)C(=O)N3CCN(CC4CCCO4)CC3)O2)nn1 (some centres not stated)
inactive: all assays above

COCC#Cc1cn([C@H](C)C[C@@H]2CC[C@H]([C@@H](C)C(=O)NC(C)C)O2)nn1
inactive: all assays above

CC(C)NC(=O)[C@H](C)[C@H]1CC[C@@H](C[C@@H](C)n2cc(C#CCCCC#N)nn2)O1
inactive: all assays above

CC(C)NC(=O)[C@H](C)[C@H]1CC[C@@H](C[C@@H](C)n2cc(C#CCN3CCN(c4ccccc4)CC3)nn2)O1
inactive: all assays above

C[C@H](C[C@@H]1CC[C@H]([C@@H](C)C(=O)N(C)Cc2ccccc2)O1)n1cc(C#CCOc2ccccc2)nn1
inactive: all assays above
